RanGTP-Impb inh – disruptors of Ran-importin-beta complex formation – biochemical, FRET, CFP-Ran, YFP-importin-beta, homogeneous, primary screen; cell-free CFP-Ran/YFP-importin-beta FRET ratio; inhibition, % (test concentration not listed); 300,000 compounds, 1.1% hits; AID 2216;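 active means more than half of the replicate wells show a fall in the fluorescence ratio signal beyond about 16%, limit read from the data, passing the limit was not always enough; inconclusive means exactly half of the replicate wells pass the set limit; inactive means fewer than half of replicates pass the limit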
Runt-CBFb FRET – blocks binding of human RUNX1 Runt domain to CBFb | 220,000 compounds, 0.46% hits | inhibition, % at 20 µM | Cerulean-Runt/Venus-CBFb FRET ratio 530/480, 1 h;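 active means inhibition over about 50% at 20 µM in the single-dose screen, limit read from the data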
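Assay system: Cerulean-Runt domain fusion protein, energy donor; Signal: fluorescence energy transfer, 422 nm excitation, 530/480 nm emission; Timing: 1 h compound exposure, room temperature; Control set: unlabeled CBFb; Medium: Tris buffer pH 7.5 with salts and BSA; Compound: single test concentration of 20 µM, 1% DMSO final; Probe or stimulus: Venus-CBFb 100 nM.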
HMGR II inh – inhibitors of class II HMG-CoA reductase from Enterococcus faecalis; purified E. faecalis HMGR, NADPH absorbance 340 nm kinetic; inhibition, % at 10 µM; 190,000 compounds, 0.41% hits;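 active means inhibition above a set limit, the median over all tested compounds plus 3 SD, cut at about 9.5% in these data; inconclusive means no clear call, values can overlap the other calls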;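 further: enzyme runs in reverse so mevalonate oxidation gives rising NADPH absorbance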
Runt-SMMHC FRET – inhibitors of human RUNX1 Runt domain binding to CBFb-SMMHC; Q01196+Q13951; Cerulean-Runt/Venus-CBFb-SMMHC FRET ratio 530/480, 1 h; inhibition, % at 20 µM; 220,000 compounds, 0.74% hits; AID 1434;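 active means mean inhibition across duplicate retests at 20 µM reaching about 50%, limit read from the data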;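 further: inhibitors lower the FRET ratio by blocking Runt binding to CBFb-SMMHC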
PHOSPHO1 inh – PHOSPHO1 (human) inhibition | inhibition, % at 13.3 µM | recombinant PHOSPHO1, absorbance phosphatase assay | AID 1565 | 290,000 compounds, 1.1% hits; in the data active means inhibition above about 60%
Target sequence (Q8TCT1 whole entry, looked up): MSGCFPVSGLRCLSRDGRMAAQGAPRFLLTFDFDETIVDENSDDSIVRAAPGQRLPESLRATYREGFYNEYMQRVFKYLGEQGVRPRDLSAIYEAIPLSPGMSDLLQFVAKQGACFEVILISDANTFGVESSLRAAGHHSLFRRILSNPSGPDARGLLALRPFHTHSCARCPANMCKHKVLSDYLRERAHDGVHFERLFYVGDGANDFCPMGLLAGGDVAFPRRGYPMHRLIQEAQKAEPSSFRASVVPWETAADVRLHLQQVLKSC
Wee1 degr inh – human Wee1 degradation inhibition, primary screen. HeLa Luc-Wee1K328M stability, luciferase luminescence; 100% = proteasome inhibitor MG132 effect. reporter increase, % at 5 µM. P30291. 220,000 compounds, 1.2% hits. AID 1321;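 active means activation above the mean of all tested compounds plus 3 SD, set per screening run, cut at about 8.8% in these data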;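 further: cells exposed to compound for 20 h before luminescence read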
RUNX1 CBFb TR – disrupts human RUNX1 Runt domain binding to CBFb; shares compounds with Runt-CBFb FRET; TR-FRET RUNX1 Runt domain-CBFb binding; inhibition, % at 20 µM; 480 compounds, 20% hits; in the data active means inhibition above about 40%
Hits are given with their value; - = inactive; ? = inconclusive; . = no result given. Hits are enriched below; roughly 3.4% of the tested compounds scored in any of these assays.

SMILES	RanGTP-Impb inh	Runt-CBFb FRET	HMGR II inh	Runt-SMMHC FRET	PHOSPHO1 inh	Wee1 degr inh	RUNX1 CBFb TR
CN(C)S(=O)(=O)n1ccnc1	-	-	-	-	-	-	.
Cc1cc(C)nc(SCC(=O)c2cc3ccccc3oc2=O)n1	-	54	-	-	-	-	-
Cc1cc(C)nc(SCCC(=O)N(C)C)n1	-	-	-	-	-	-	.
COc1cc(OC)cc(C(=O)/C=C2\Sc3ccccc3N2C)c1	-	56.8	-	-	-	-	-
C=C(C)CN(CC)Cc1c(C(=O)N(C)CCCC)nc2ccccn12	-	-	-	-	-	-	.
CCn1c(=O)c([N+](=O)[O-])c(NCc2ccco2)c2ccccc21	-	-	.	-	-	-	.
S=c1nccc(-c2cccs2)[nH]1	-	65	-	-	-	-	-
CCOc1ccc(NC(=O)CSc2nncc(=O)n2N)cc1	-	.	.	.	-	.	.
COc1ccccc1CCn1c(N)c(C#N)c2nc3ccccc3nc21	56.4	80.3	-	140.0	-	-	-
OC(CNCC1COc2ccccc2O1)COc1ccccc1F (centres undefined)	-	.	.	.	-	.	.
Cn1c(=O)[nH]c(=O)c2c1nc(SCCN1CCCCC1)n2CCCc1ccccc1	.	51.8	-	-	87.7	-	-
Cc1ccc(C)c(OCc2cc(C(=O)N3CC[C@H](O)C3)no2)c1	-	.	.	.	-	.	.
Cc1ccc(Cn2c(SCCN3CCCCC3)nc3c2c(=O)[nH]c(=O)n3C)cc1	-	50.1	-	-	-	-	-
CCN1CCc2nc(NC(=O)c3ccc4c(c3)OCCO4)sc2C1	80.4	50.9	-	111.6	-	-	-
O=C(Nc1ccncc1)c1ccc(Cl)c(S(=O)(=O)N2CCCC2)c1	-	.	.	.	.	.	.
O=C(Nc1ccccc1)C1=C(c2ccccc2)S(=O)(=O)CCS1(=O)=O	-	52	-	-	-	-	-
CCNC(=O)CCSc1nc(C)cc(C)n1	-	50.5	-	-	-	-	-
CC(C)OCCCNC(=S)Nc1ccc(S(N)(=O)=O)cc1	-	59	-	-	86	-	-
CCCCCCc1cc2cc(C(=O)Nc3ccc(OC)cc3)c(=O)oc2cc1O	41	65	-	-	-	-	-
Cc1cc(C)nc(SCNC(=O)c2ccc(F)cc2)n1	-	53.3	-	-	-	-	-
COc1ccc(OC)c(-c2c(C#N)c(N)nc3c2c(=O)nc2sccn23)c1	?	-	-	-	-	-	.
CN(C)c1oc(/C=C/c2ccccc2)nc1C#N	-	63	-	122	-	-	-
O=C1CC(NS(=O)(=O)c2cc(F)ccc2F)CN1c1ccc2c(c1)OCCO2 (centres undefined)	-	.	.	.	.	.	.
CCOC(=O)C1(Cc2ccc(OC)cc2)CCN(C(=O)c2cncs2)CC1	-	54	-	-	-	-	-
COc1ccc(-n2ncc3c2CC(C)(C)CC3NC(=O)c2c(C)cc(=O)oc2C)cc1 (centres undefined)	-	.	.	.	-	.	.
SMILES	RanGTP-Impb inh	Runt-CBFb FRET	HMGR II inh	Runt-SMMHC FRET	PHOSPHO1 inh	Wee1 degr inh	RUNX1 CBFb TR
Cc1cc(C)nc(Sc2ncnc(N)c2[N+](=O)[O-])n1	-	58.5	-	-	-	-	-
CNC(=O)/C(C#N)=C/c1c(N2CC(C)OC(C)C2)nc2ccccn2c1=O (centres undefined)	?	94	-	121	-	-	-
CCOC(=O)c1c(C)[nH]c(C)c1S(=O)(=O)NC1CCN(C(=O)OCC)CC1	-	.	.	.	-	.	.
CC(=O)N1CC[n+]2c(-c3ccc(Cl)cc3)csc21	-	60	-	58	-	-	-
Cc1cc(=O)oc2cc3c(cc12)OCCO3	?	-	-	-	-	-	.
CCSc1nnc(NC(=O)C2CCCN(S(=O)(=O)c3cnc[nH]3)C2)s1 (centres undefined)	-	64	-	-	-	-	-
O=C(O)c1cc(Cl)ccc1-c1ccc(/C=C/c2cc(C(F)(F)F)[nH]c(=O)n2)o1	-	51.9	-	91.5	-	-	-
CN1CCN(C(=S)c2ccc(Br)cc2)CC1	?	50.2	-	-	61.3	-	-
Cc1ccc2[nH]c3c(c2c1)CN(C(=O)CN1CCN(C(=O)c2ccco2)CC1)CC3	-	-	.	-	-	-	.
O=C(COC(=O)c1ccccc1Nc1cccc(C(F)(F)F)c1)NCc1ccco1	-	-	-	-	-	-	.
CC(C)(C)C(=O)CSc1ncccn1	-	58.2	-	-	-	-	69.6
O=c1cc(Nc2cccc(Br)c2)[nH]c(=O)[nH]1	-	-	-	-	-	-	.
COc1ccc(-n2nnnc2SCC(=O)N2CCOCC2)cc1	-	-	-	-	-	-	.
COc1ccccc1CNC(=O)COC(=O)c1nc(Cl)ccc1Cl	-	.	.	.	.	.	.
COc1cc(OC)c(C2CC(=O)N3CN(c4ccccc4)CSC3=C2C#N)cc1OC (centres undefined)	-	80.4	-	110.8	102.9	-	-
CC(NC(=O)OC(C)(C)C)C(=O)Oc1ccc2ccc(=O)oc2c1 (centres undefined)	.	68	-	113	-	-	-
CC(/C=C/C(=O)c1ccc(C)cc1)=C\c1ccccc1	-	-	-	-	-	-	.
COCCNC(=O)c1c(N)sc2c1CCCC2	-	-	-	-	-	-	.
CCN(CC(=O)NCCc1ccccc1)S(=O)(=O)c1ccc(Br)cc1	-	-	-	-	-	-	.
CCn1c(-c2ccccc2)csc1=Nc1ccc(S(=O)(=O)O)cc1	-	-	-	-	-	-	.
